Consider one compound from paper PMC9179932 (Nature chemical biology, 2022).

For one series, the target named is recombinant DPP9 (Homo sapiens, UniProt Q86TI2). Briefly: AP-AMC-based DPP9 substrate assay. The class given is biochemical. The note with it: Supplementary Table 1. The gist of the method: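 Recombinant DPP9 (1 nM) is dispensed into 384-well plates and test compound is added by pintool over a concentration series. Reaction starts with 25 μM AP-AMC. Cleavage is read as rising fluorescence (ex/em 380/460 nm) at 25 °C for 30 min.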

Series [1] addresses T1, PEPD (Homo sapiens, UniProt P12955).
T1 sequence (P12955 1-493): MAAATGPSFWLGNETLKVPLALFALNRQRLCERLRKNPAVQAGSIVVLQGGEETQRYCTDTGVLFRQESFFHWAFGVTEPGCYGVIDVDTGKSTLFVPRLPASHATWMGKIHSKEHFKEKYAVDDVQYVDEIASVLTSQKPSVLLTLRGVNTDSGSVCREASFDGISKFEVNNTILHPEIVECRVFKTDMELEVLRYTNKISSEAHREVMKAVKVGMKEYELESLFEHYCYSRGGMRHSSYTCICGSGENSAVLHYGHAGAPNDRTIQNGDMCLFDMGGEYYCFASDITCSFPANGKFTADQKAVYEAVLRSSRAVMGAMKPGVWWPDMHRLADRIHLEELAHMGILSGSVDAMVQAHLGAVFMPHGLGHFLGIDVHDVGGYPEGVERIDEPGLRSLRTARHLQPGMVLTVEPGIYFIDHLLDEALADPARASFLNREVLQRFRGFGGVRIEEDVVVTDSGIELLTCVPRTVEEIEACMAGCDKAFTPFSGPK
Nature of the series: PEPD assay. In kind it is biochemical. The gist of the method:
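His-tagged human PEPD is expressed in E. coli Rosetta DE3 (IPTG, 4 h, 37 °C) and purified on TALON resin. Enzyme at 50 nM is mixed with Ala-Pro (40 μM final) and test compound. Liberated alanine is measured fluorometrically (resorufin, ex/em 535/587 nm) at 25 °C with an L-alanine assay kit.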

Another series has as its target T2, prolidase (PEPD) (Homo sapiens, UniProt P12955).
T2 sequence (P12955 1-493): T1 sequence (P12955 1-493)
Nature of the series: Prolidase activity. The class given is biochemical. Conditions: dose-dependent. The method in brief:
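THP-1 lysates are normalised to 5 mg ml−1 and incubated with Ala-Pro dipeptide (40 μM final) and test compound at varying doses. Released alanine is quantified as increasing resorufin fluorescence (535/587 nm) at 25 °C using an L-alanine detection kit.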

Series [2] relates to bestatin-sensitive aminopeptidases. Briefly: Recombinant aminopeptidase AMC reporter assays. The class given is biochemical. The note with it: Supplementary Table 1. The method in brief:
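Recombinant enzymes are incubated with test compound over a concentration range, then AMC substrate is added. Enzyme and substrate pairs: RNPEP 1.4 nM with 200 μM R-AMC; DPP3 0.6 nM with 100 μM RR-AMC; LTA4H 114.3 nM with 400 μM R-AMC; NPEPPS 1 nM with 10 μM L-AMC; ANPEP 1.2 nM with 100 μM A-AMC. Fluorescence (380/460 nm) is recorded at 25 °C for 30 min.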
On the technique in general: Reporter assays use an easily measured gene product as a stand-in for the process of interest.

The target of series [3] is T1, PEPD. Nature of the series: CETSA in HEK 293T lysates. The note with it: 10 μM. In kind it is binding. The method in brief: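 HEK 293T cells are sonicated and cleared at 10,000g for 10 min. Clarified lysate is incubated with test compound (10 μM) for 30 min, then heated for 30 min at a temperature series. Aggregates are pelleted at 18,000g for 20 min, and the soluble supernatant is immunoblotted for the target.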

Another series addresses NPEPPS (Homo sapiens, UniProt P55786). Nature of the series: CETSA in HEK 293T lysates. The class given is binding. Conditions: 10 μM. The method in brief: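 HEK 293T cells homogenised by sonication; debris cleared at 10,000g for 10 min. Clarified lysate incubated 30 min with test compound, then heated 30 min at a series of set temperatures between 38.7 and 70.9 °C. Aggregates pelleted at 18,000g for 20 min; soluble target in supernatant detected by immunoblotting.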

The target of series [4] is T1, PEPD. Briefly: CETSA in THP-1 cell lysates. The class given is binding. The note with it: 0.5, 5 μM. The method in brief: (§1)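 THP-1 (Cas9) cell lysate is made by sonication and cleared at 10,000g for 10 min. It is exposed to test compound (0.5 or 5 μM) for 30 min, then heated 30 min at 40.6, 50.8, 60.1 or 70.9 °C. After spinning at 18,000g for 20 min, the soluble fraction is immunoblotted.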

The target of series [5] is T3, XPNPEP1 (Homo sapiens, UniProt Q9NQW7). Nature of the series: CETSA in THP-1 cell lysates. The class given is binding. Conditions: 0.5, 5 μM. The method in brief:
as §1
Target sequence in this assay (Q9NQW7 whole entry): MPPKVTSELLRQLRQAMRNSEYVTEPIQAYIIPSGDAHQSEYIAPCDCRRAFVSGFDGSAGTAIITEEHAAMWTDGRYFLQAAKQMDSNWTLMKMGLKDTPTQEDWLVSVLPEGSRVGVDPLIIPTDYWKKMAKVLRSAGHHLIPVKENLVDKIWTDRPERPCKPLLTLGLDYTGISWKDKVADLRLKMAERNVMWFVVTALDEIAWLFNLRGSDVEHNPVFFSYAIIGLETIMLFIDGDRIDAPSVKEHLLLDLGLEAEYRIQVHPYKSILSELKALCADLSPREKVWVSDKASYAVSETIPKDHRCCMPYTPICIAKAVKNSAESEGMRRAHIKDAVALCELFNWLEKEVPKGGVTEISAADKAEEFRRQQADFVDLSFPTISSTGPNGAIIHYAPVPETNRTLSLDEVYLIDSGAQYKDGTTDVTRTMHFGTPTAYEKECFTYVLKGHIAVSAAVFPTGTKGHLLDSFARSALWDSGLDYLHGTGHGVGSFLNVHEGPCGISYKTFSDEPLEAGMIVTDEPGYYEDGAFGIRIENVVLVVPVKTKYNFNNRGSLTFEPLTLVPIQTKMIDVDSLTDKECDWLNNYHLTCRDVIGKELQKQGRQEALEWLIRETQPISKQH

In series [6] the target is T4, XPNPEP3 (Homo sapiens, UniProt Q9NQH7). Nature of the series: CETSA in THP-1 cell lysates. In kind it is binding. The gist of the method: as §1
The target of series [7] is T3, XPNPEP1. Briefly: XPNPEP1 enzymatic assay. The class given is biochemical. The note with it: Supplementary Table 2. The method in brief:
(§2)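 Enzymes are XPNPEP1 recombinant at 3.5 nM, or XPNPEP3 FLAG-immunoprecipitated after 48 h overexpression in HEK 293T. Each is treated with graded doses of test compound. H-Lys(abz)-Pro-Pro-pNA is added at 100 μM final, and fluorescence (ex/em 320/410 nm) is monitored for 30 min.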
Target sequence in this assay (Q9NQW7 whole entry, species assumed): as the sequence (Q9NQW7 whole entry) above

Series [8] has as its target T4, XPNPEP3. Nature of the series: XPNPEP3 enzymatic assay. Conditions: Supplementary Table 2. In kind it is biochemical. The gist of the method: as §2
Another series relates to MV4;11 cells. Briefly: MV4. The class given is cell-based. Conditions: 24 h, CTG.
In another series the target is NLRP1–DPP9 interaction (Homo sapiens, UniProt Q86TI2). Briefly: DPP9 displacement from FLAG-NLRP1 on anti-FLAG beads. In kind it is binding. The note with it: VbP 10 μM; VP dipeptide 0.5, 5 mM; CQ31, CQ04 10 μM.
Sequence of NLRP1–DPP9 interaction (Q86TI2 whole entry): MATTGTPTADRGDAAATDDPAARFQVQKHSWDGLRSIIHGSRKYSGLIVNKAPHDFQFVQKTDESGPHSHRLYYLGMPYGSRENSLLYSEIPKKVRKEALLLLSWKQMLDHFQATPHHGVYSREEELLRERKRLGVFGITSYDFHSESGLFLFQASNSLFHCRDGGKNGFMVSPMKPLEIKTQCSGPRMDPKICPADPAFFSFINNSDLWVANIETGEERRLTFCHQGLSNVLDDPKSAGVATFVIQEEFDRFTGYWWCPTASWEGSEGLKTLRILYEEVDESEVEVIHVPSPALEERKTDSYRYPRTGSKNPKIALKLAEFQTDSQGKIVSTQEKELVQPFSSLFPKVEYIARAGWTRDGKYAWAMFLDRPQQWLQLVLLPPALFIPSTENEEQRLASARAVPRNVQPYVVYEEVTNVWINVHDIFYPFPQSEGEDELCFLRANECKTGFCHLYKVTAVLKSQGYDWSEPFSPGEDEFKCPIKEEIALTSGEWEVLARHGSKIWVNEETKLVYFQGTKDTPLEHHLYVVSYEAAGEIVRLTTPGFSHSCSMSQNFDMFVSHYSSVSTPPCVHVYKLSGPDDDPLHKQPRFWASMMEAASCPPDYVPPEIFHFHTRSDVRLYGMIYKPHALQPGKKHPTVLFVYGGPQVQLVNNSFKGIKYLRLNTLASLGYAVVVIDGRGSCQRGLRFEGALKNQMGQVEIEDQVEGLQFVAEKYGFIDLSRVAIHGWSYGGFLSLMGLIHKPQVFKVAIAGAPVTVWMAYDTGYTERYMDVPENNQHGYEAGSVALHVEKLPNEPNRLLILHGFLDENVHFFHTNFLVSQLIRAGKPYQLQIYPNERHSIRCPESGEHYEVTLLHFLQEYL

Sequence of NPEPPS (P55786 whole entry): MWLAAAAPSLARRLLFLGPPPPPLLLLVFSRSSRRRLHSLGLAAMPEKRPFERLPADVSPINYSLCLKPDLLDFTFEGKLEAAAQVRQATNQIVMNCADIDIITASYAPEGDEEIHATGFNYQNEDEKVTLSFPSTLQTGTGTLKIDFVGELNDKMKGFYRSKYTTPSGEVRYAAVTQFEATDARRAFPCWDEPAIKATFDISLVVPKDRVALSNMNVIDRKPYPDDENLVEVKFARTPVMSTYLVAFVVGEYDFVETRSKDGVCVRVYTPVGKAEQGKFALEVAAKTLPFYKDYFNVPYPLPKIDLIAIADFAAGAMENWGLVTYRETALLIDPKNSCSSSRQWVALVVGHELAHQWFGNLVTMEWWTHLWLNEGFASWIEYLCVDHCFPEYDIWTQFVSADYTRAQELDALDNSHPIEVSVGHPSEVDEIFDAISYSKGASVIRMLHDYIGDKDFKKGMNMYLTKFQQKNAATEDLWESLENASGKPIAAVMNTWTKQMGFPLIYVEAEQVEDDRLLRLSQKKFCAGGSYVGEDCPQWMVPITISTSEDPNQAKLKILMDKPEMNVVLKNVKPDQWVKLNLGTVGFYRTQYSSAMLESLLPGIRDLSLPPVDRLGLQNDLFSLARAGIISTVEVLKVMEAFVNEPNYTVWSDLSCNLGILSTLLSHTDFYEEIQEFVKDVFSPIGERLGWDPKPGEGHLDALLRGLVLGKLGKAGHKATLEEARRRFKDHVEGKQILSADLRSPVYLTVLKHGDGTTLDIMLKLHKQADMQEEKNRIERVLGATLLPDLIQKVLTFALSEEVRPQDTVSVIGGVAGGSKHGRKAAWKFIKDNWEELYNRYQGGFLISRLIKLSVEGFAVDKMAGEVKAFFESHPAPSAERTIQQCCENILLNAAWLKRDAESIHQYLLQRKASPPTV
Sequence of recombinant DPP9 (Q86TI2 whole entry, species assumed): as the sequence (Q86TI2 whole entry) above

For orientation: IC50 means the concentration needed to halve the response being measured. A lower IC50 goes with higher potency. In the case of `CC(C)C[C@@H](N)C(O)C(=O)N1CCC[C@H]1C(=O)O` (stereo partly drawn) [CQ04, (2S,3R)-3-amino-2-hydroxy-5-methyl-hexanoyl-proline], on recombinant DPP9, the “direct DPP9 (DPP8/9) inhibition” value is recorded as “did not inhibit”. Inhibition at PEPD [1] was half-maximal at 160 nM (IC50). The “prolidase activity (Ala-Pro dipeptide cleavage) in THP-1 cell lysates” value at prolidase (PEPD) is recorded as “completely blocked prolidase activity”. In [2], the “inhibition of bestatin-sensitive aminopeptidases” value was “did not inhibit”. In addition, the “thermal stabilization of PEPD” value on PEPD [3] was “stabilized PEPD”; at PEPD [4], “stabilize both PEPD and XPNPEP1”. The “thermal stabilization of NPEPPS” value at NPEPPS is given as “nor the bestatin-sensitive aminopeptidase NPEPPS”. Also, at XPNPEP1 [5], the “thermal stabilization of XPNPEP1” value was “stabilize both PEPD and XPNPEP1”. Further, at XPNPEP3 [6], the “thermal stabilization of XPNPEP3” value is recorded as “slightly stabilized XPNPEP3”. Besides, the “inhibition of XPNPEP1 enzymatic activity” value on XPNPEP1 [7] is recorded as “inhibits XPNPEP1 enzymatic activity”. Moreover, the “inhibition of XPNPEP3 in an enzymatic assay” value at XPNPEP3 [8] was “inhibited XPNPEP3”. Besides, the “cytotoxicity in CASP1−/− MV4;11 cells” value in the series with MV4;11 cells (CASP1−/−) is “not cytotoxic”. The “cytotoxicity in WT MV4;11 cells” value in the series with MV4;11 cells (WT) is given as “not cytotoxic”. Besides, the “disruption of NLRP1–DPP9 interaction (DPP9 elution)” value on NLRP1–DPP9 interaction is given as “had no impact on the NLRP1 ternary complex”.
